Experimental data taken from ChEMBL document CHEMBL2390828, “Synthesis and biological characterization of spiro[2H-(1,3)-benzoxazine-2,4'-piperidine] based histone deacetylase inhibitors” (Eur J Med Chem, 2013).

Assays:
[1] = target: Histone deacetylase; assay: Inhibition of HDAC in human Hela cell nuclear extract after 15 mins; type: protein assay
[2] = test system: K562; assay: Cytotoxicity against human K562 cells; type: functional, cell-based
[3] = test system: A549; assay: Cytotoxicity against human A549 cells; type: functional, cell-based
[4] = test system: HCT-116; assay: Cytotoxicity against human HCT116 cells; type: functional, cell-based
[5] = Metabolic stability in mouse liver microsomes after 30 mins by LC-MS/MS analysis; type: ADME, Microsome; details: read-out: Stability
Summary of the method: (§1)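 Compounds were incubated with mouse or human liver microsomal preparation for 30 min at 37 °C. The reaction was stopped with CH3CN. Unmetabolized compound was quantified by LC-MS/MS in MRM mode and reported as percent remaining. Replicates n ≥ 2, mean values given.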

[6] = Metabolic stability in human liver microsomes after 30 mins by LC-MS/MS analysis; type: ADME, Microsome; details: read-out: Stability; summary of the method: as §1
[7] = Tmax in CD1 mouse at 5 mg/kg, iv and 15 mg/kg, po; type: ADME, organism-based; details: in vivo
Summary of the method: (§2)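 CD-1 mice got single doses of 5 mg/kg iv or 15 mg/kg orally. The iv vehicle was water with 3% DMSO and 9.7% encapsin. The oral vehicle was water with 5% DMSO and 9.5% encapsin. Plasma PK parameters were calculated, including AUC0–∞, clearance, half-life, Vss, cmax and oral bioavailability.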

[8] = Cmax in CD1 mouse at 15 mg/kg, po; details: CD1, mouse, in vivo
[9] = AUC (0 to infinity) in CD1 mouse at 15 mg/kg, po; type: ADME, organism-based; parameters: time infinity, dose 15 mg/kg, route oral; details: plasma; summary of the method: as §2
[10] = Cmax in CD1 mouse at 5 mg/kg, iv; type: ADME, organism-based; parameters: dose 5 mg/kg, route intravenous; details: in vivo; summary of the method: as §2
[11] = AUC (0 to infinity) in CD1 mouse at 5 mg/kg, iv; type: ADME, organism-based; parameters: time infinity, dose 5 mg/kg, route intravenous; details: plasma; summary of the method: as §2
[12] = Oral bioavailability in CD1 mouse at 15 mg/kg; details: in vivo
[13] = Solubility of the compound at pH 7.4; type: physicochemical; details: buffer
[14] = Terminal half life in CD1 mouse at 5 mg/kg, iv and 15 mg/kg, po; type: ADME, organism-based; details: in vivo, read-out: beta t1/2 (converted); summary of the method: as §2
[15] = Volume of distribution at steady state in CD1 mouse at 5 mg/kg, iv and 15 mg/kg, po; type: ADME, organism-based; details: in vivo, read-out: Vdss; summary of the method: as §2
[16] = target: Voltage-gated inwardly rectifying potassium channel KCNH2 (Homo sapiens, UniProt Q12809); assay: Inhibition of human ERG channel
[17] = Clearance in CD1 mouse at 5 mg/kg, iv and 15 mg/kg, po; type: ADME, organism-based; details: in vivo; summary of the method: as §2

Sequence of Voltage-gated inwardly rectifying potassium channel KCNH2 (Q12809 whole entry): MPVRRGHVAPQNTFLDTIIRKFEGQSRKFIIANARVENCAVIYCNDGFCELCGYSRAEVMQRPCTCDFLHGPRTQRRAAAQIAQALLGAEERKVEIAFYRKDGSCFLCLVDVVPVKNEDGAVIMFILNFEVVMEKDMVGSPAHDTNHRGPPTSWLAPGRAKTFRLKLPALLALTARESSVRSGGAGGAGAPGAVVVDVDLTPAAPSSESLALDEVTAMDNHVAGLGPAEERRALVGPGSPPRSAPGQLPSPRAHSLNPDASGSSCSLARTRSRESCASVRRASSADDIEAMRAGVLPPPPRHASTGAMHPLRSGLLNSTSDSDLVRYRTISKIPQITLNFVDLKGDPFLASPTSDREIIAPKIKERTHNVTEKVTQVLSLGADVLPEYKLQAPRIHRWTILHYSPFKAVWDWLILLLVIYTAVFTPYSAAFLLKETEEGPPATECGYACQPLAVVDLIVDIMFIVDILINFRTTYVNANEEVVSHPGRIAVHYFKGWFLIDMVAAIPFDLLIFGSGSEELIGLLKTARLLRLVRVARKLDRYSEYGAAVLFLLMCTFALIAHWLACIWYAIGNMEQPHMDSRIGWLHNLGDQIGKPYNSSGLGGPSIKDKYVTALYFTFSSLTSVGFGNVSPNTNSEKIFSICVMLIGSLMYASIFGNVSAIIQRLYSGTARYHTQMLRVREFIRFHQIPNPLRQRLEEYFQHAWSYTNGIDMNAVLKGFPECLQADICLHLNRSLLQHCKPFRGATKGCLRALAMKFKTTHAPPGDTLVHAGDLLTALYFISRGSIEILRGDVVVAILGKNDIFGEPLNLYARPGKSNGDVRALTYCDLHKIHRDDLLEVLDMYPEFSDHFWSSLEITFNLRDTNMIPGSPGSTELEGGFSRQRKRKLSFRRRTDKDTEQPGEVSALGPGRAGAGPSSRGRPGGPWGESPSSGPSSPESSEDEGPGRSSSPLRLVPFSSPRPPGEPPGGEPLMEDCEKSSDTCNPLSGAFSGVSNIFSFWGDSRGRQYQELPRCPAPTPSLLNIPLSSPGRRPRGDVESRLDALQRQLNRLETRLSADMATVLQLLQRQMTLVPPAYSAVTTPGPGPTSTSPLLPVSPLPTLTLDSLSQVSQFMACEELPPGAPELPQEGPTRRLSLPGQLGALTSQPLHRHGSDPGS

SMILES	IC50 [1] [nM]	IC50 [2] [nM]	IC50 [3] [nM]	IC50 [4] [nM]	other results
CN1C(=O)c2cc(/C=C/C(=O)NO)ccc2OC12CCN(Cc1ccccc1)CC2	136	1330	2220	979	
O=C(/C=C/c1ccc2c(c1)C(=O)N(Cc1ccccc1)C1(CCN(CCc3ccccc3)CC1)O2)NO	645	1250	1510	1670	
O=C(/C=C/c1ccc2c(c1)C(=O)NC1(CCN(CCc3ccccc3)CC1)O2)NO	91	494	1420	469	remaining at 0.5 h [5]: 46%; remaining at 0.5 h [6]: 68%
CN1CCC2(CC1)Oc1ccc(/C=C/C(=O)NO)cc1C(=O)N2C	527	1700	3540	1400	
CN1C(=O)c2cc(/C=C/C(=O)NO)ccc2OC12CCN(CCc1ccccc1)CC2	258	795	2550	1060	
O=C(/C=C/c1ccc2c(c1)C(=O)N(Cc1ccccc1)C1(CCN(Cc3ccccc3)CC1)O2)NO	540	1720	2620	1870	
O=C(/C=C/c1ccc2c(c1)C(=O)NC1(CCNCC1)O2)NO	78	8930	4810	6860	
O=C(/C=C/c1ccc2c(c1)C(=O)NC1(CCN(Cc3ccc(F)cc3)CC1)O2)NO	103	961	1670	498	Tmax [7]: 5 min; remaining at 0.5 h [5]: 98%; Cmax [8]: 5.05 µM; AUC(0-inf) [9]: 1980 ng·h/mL; remaining at 0.5 h [6]: 71%; Cmax [10]: 13 µM; AUC(0-inf) [11]: 1880 ng·h/mL; bioavailability [12]: 35%; solubility [13]: > 200 µM; half-life [14]: 6.9 h; Vd [15]: 3.1 L/kg; inhibition (INH) [16]: 70%; clearance [17]: 44.3 mL/min/kg
